Mdm2 MdmX PPI = disrupts the human Mdm2-MdmX interaction. 330,000 tested, 3% active. inhibition, % at 8 µM. O15151+Q00987. AID 485346. SaOS-2 split-luciferase Mdm2/MdmX complementation, luminescence;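 active = inhibition of at least 50% at 8 µM in the primary screen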
CHOP UPR activ = activators of apoptotic arm of unfolded protein response (CHOP) | AID 449763 | activation, % at 10 µM | 330,000 tested, 0.34% active | CHO-CHOP luciferase reporter, UPR activation, luminescence; percent of tunicamycin response over DMSO baseline;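 active = at 10 µM dose, activation of 40% or more, normalized to positive control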
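Test system: CHO-CHOP cells, stable luciferase reporter of PERK-eIF2a-CHOP signalling | Quantity: 500 CHO-CHOP cells per well | Buffer or medium: F12 plus 10% serum | Compound dosing: 10 µM single point, 0.5% DMSO | Schedule: 6 h compound treatment, 37 °C | Signal: Luciferase luminescence | Control set: Tunicamycin high control, DMSO low control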
XBP1 UPR activ = adaptive UPR (XBP1) activation; CHO-XBP1 luciferase reporter, IRE1-XBP1 UPR activation, luminescence; percent of tunicamycin response, DMSO as zero; activation, % at 20 µM; 330,000 tested, 0.33% active; AID 463104;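 active = versus positive control, 20 µM dose yields 30% or more activation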
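Material – CHO cell line with stable XBP1 luciferase reporter · Buffer or medium – F12 plus 10% FBS · Compound – single point, 20 µM final compound, 1% DMSO · Schedule – 16-18 h cell attachment at 37 °C, then 6 h compound exposure · Signal – Steady-Glo luminescence read · Benchmarks – high control tunicamycin 10 µg/mL final, low control DMSO vehicle only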
Apaf-1 inh = human Apaf-1 inhibition | O14727 | reconstituted apoptosome caspase-3 activity, DEVD-Rh110 fluorescence | inhibition, % at 20 µM | AID 489030 | 330,000 tested, 0.71% active; active = inhibition of at least 40% at 20 µM
Target sequence (O14727 whole entry, looked up): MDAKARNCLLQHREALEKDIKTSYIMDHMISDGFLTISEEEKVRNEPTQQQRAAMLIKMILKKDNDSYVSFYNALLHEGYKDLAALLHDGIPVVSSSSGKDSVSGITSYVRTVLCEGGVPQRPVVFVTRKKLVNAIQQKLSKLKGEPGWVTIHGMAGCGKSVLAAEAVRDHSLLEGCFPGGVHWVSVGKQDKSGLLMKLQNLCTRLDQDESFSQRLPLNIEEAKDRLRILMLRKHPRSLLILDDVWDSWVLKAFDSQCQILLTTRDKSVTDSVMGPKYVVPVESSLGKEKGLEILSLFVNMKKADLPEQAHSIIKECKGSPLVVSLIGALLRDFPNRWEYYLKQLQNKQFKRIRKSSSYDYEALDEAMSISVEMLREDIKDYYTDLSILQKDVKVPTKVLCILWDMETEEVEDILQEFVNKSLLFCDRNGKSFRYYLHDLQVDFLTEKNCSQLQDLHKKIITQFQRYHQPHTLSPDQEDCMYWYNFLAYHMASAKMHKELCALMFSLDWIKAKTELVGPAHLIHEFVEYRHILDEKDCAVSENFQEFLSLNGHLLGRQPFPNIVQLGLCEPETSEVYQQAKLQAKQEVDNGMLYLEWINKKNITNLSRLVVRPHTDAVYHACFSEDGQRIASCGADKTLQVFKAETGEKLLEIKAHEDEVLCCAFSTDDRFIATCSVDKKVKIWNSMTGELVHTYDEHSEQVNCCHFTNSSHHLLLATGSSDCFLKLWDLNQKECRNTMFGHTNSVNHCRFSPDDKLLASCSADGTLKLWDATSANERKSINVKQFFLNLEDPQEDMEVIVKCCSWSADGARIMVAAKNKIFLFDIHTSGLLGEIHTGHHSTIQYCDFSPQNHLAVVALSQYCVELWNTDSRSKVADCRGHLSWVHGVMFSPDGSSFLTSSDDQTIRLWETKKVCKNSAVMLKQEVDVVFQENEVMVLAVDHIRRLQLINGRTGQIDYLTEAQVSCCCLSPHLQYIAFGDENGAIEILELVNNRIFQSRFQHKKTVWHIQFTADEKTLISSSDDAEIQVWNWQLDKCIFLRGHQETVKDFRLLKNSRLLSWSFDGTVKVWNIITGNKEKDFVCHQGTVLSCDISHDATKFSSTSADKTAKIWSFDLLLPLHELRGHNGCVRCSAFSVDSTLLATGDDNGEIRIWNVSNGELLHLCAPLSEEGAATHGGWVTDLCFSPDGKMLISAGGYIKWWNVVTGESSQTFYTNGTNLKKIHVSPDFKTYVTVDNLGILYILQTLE
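detection = Rh110 fluorescence intensity | test system = biochemical Apaf-1 apoptosome reconstitution | also added = cytochrome c and DEVD-Rh110 substrate | schedule = 30 min plus 50 min, RT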
UBC13 polyUb = human UBC13 polyubiquitination inhibition; inhibition, % at 20 µM; AID 485273; 330,000 tested, 0.47% active; P61088; UBC13 polyubiquitin chain formation, TR-FRET; in the data active = inhibition above about 45%, passing the limit was not always enough
Mdm2 MdmX conf = confirmation of human Mdm2/MdmX interaction inhibitors; Mdm2-MdmX binding, luminescent assay; shares compounds with Mdm2 MdmX PPI; inhibition, % at 8 µM; 10,000 tested, 55% active; in the data active = inhibition above about 40%
Full FLuc ctr = inhibits full-length luciferase, flagging false Mdm2/MdmX hits; shares compounds with Mdm2 MdmX PPI; SaOS-2 full-length luciferase counterscreen, luminescence; inhibition, % at 8 µM; 6,200 tested, 77% active;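 active = mean inhibition at 8 µM reaching about 37%, which flags the compound as non-specific, limit read from the data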;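 note: p53-null SaOS-2 cells with luciferase driven by a doxycycline-inducible promoter; compound on cells about two nights before reading with doxycycline added after day one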
Each line names hits and unclear results; the compound was inactive in the other large screens (follow-up assays come after a bar, where shown). Rows were chosen to be rich in hits. Some 4.1% of all compounds tested hit in one or more screens of this group.

Clc1ccc(-[n+]2c(-c3cccc(Br)c3)[nH]c3nc4ccccc4nc32)cc1	Mdm2 MdmX PPI 61 | Mdm2 MdmX conf inactive
CCOCC(=O)Nc1nc(-c2ccccc2)c(CC)s1	none
CC1CCCN(c2nc3ccccc3nc2C(C#N)S(=O)(=O)c2ccccc2)C1 (stereo unspecified)	none
FC(F)Sc1ccc(NC(=S)NC(c2ccccc2)c2ccccc2)cc1	Mdm2 MdmX PPI 100 | Mdm2 MdmX conf 74 | Full FLuc ctr 38
CCOc1ccccc1CNS(=O)(=O)c1ccc(-c2cnc(C3CC3)o2)cc1	Mdm2 MdmX PPI 61 | Mdm2 MdmX conf 60 | Full FLuc ctr 84
O=C(NCCc1ccccc1F)c1ccc2c(c1)OCCO2	Mdm2 MdmX PPI 89.5 | Mdm2 MdmX conf 92.0 | Full FLuc ctr 49.5
COc1ccccc1[C@]1(C)ON(c2ccccc2C(F)(F)F)C1=O	Mdm2 MdmX PPI 92 | Mdm2 MdmX conf 77 | Full FLuc ctr 37
COc1ccccc1CNC(=O)CCCOc1cc(=O)n(C)c2ccccc12	Mdm2 MdmX PPI 59 | Mdm2 MdmX conf inactive
Cc1cc(-c2n[nH]c(=S)n2Cc2ccco2)n(C)n1	Mdm2 MdmX PPI 62.3 | Mdm2 MdmX conf inactive
COc1cc(-c2noc(C)c2/C=C/c2ccc(N)cc2)cc(OC)c1OC	Mdm2 MdmX PPI 84 | Mdm2 MdmX conf 86 | Full FLuc ctr 108
COc1ccc2ccccc2c1/C=N/NC(=O)c1ccc(C)nc1	none
COc1ccc(OC(=O)N2CCOCC2)cc1	none
O=C(CSc1ccc2nnc(-c3ccc(Cl)cc3)n2n1)N1CCCC1	none
O=C(CCC(=O)N1CCc2ccccc2C1)NCCc1ccc(Cl)cc1	none
c1ccc(Nc2nc(N3CCOCC3)nc(N3CCOCC3)n2)cc1	Mdm2 MdmX PPI 56 | Mdm2 MdmX conf inactive
CCNC(=O)n1nccc1C(C)Oc1cccc(C(F)(F)F)c1 (stereo unspecified)	none
COc1ccc(O)c(/C=N/NC(=O)c2cccc(N3CCCC3=O)c2)c1	Mdm2 MdmX PPI 55.1 | Mdm2 MdmX conf 57.1 | Full FLuc ctr 55.6
Cc1cccc(Nc2nc(N3CCCCC3)nc(N3CCCCC3)n2)c1	none
CCCCn1c(N)c(N(Cc2ccccc2OC)C(=O)C(C)C)c(=O)[nH]c1=O	none
COc1ccc(-c2c(C)nc3c(-c4ccc(F)cc4)cnn3c2N)cc1	none
CC[C@]1(c2ccccc2OC)ON(c2ccccc2C(F)(F)F)C1=O	Mdm2 MdmX PPI 90 | Mdm2 MdmX conf 84 | Full FLuc ctr inactive
CCCC(=O)Nc1ccc(Cl)c(NC(=S)NC(=O)c2ccco2)c1	none
Cc1ccnc(NC(=O)Nc2cccc(F)c2)c1	none
O=c1oc(C2(O)CCCCC2)cc2ccc(-c3ccc4[nH]ccc4c3)cc12	Mdm2 MdmX PPI 81 | Mdm2 MdmX conf 61 | Full FLuc ctr 41
Cc1ccc(OCCOC(=O)c2c(-c3ccccc3)noc2C)cc1	none
Cc1cc(/C=C2\SC(=S)NC2=O)c(C)n1-c1cccc(O)c1	none
O=C(NCCOc1nc(N2CCCCC2)nc(N2CCOCC2)n1)Nc1ccccc1	none
COC(=O)N/N=C/c1ccc(-c2ccc(C)c(Cl)c2)o1	none
Cc1cccc(C)c1NS(=O)(=O)c1ccc(-c2cnc(C3CC3)o2)cc1	Mdm2 MdmX PPI 82 | Mdm2 MdmX conf 53 | Full FLuc ctr 93
COC(=O)c1ccc(OC(=O)CN2C(=O)c3ccccc3C2=O)cc1	none
CCc1nn(CC(=O)N2CC(C)CC(C)C2)c(=O)c2cccn12 (stereo unspecified)	none
O=C(CNC(=O)c1ccc(Cl)c([N+](=O)[O-])c1)NCC1CCCO1 (stereo unspecified)	none
Cn1c(=O)[nH]c(=O)c2c1nc(CN1CCN(c3cccc(Cl)c3)CC1)n2Cc1ccccc1Cl	Mdm2 MdmX PPI 73 | Mdm2 MdmX conf 51 | Full FLuc ctr 59
Cc1ccc(/C=C2\SC(=S)N(CCCC(=O)N3CCOCC3)C2=O)cc1	Mdm2 MdmX PPI 56 | Mdm2 MdmX conf inactive | Full FLuc ctr inactive
COc1ccc(-c2cnc(N)nc2-c2ccc(OC)cc2O)cc1	Mdm2 MdmX PPI 58 | Mdm2 MdmX conf inactive
Cc1cc(/C=C2\Cc3ccccc3C2=O)c(C)n1-c1ccccc1	Mdm2 MdmX PPI 79.7 | Mdm2 MdmX conf 64.0 | Full FLuc ctr 73.0
CCN(CC)S(=O)(=O)c1ccc(S(=O)(=O)N2CCC(C(=O)NC3CCN(Cc4ccccc4)CC3)CC2)cc1	Mdm2 MdmX PPI 69.9 | Mdm2 MdmX conf inactive
CCOC(=O)Cc1csc(NS(=O)(=O)c2ccc(Cl)cc2)n1	none
Cn1c(N)c(C(=O)COC(=O)c2cc(S(=O)(=O)N3CCOCC3)ccc2F)c(=O)n(C)c1=O	Mdm2 MdmX PPI 82.0 | Mdm2 MdmX conf inactive
O=C(NCc1ccco1)/C(=C/c1cccc(C(F)(F)F)c1)c1nc2ccccc2[nH]1	Mdm2 MdmX PPI 82.7 | Mdm2 MdmX conf 83.6 | Full FLuc ctr 37.9
O=[N+]([O-])c1ccc(/C=N/Nc2ccnc3cc(Cl)ccc23)o1	none
c1ccc(COC(CN2CCCCCC2)CN2CCCCCC2)cc1	none
O=C(/C=C/c1ccc(OCCCF)cc1)Nc1ccnc(-c2cccnc2)n1	none
Cc1c(NC(=O)NC(=O)c2ccc(F)cc2)c(=O)n(-c2ccccc2)n1C	none
COc1cccc(CN(C)C(=O)C(CCSC)NS(=O)(=O)c2ccc3c(c2)OCCO3)c1OC (stereo unspecified)	Mdm2 MdmX PPI 67 | Mdm2 MdmX conf 56 | Full FLuc ctr 72
O=C(NCCN1CCN(S(=O)(=O)c2ccc([N+](=O)[O-])cc2)CC1)C(=O)Nc1ccccc1	Mdm2 MdmX PPI 71 | Mdm2 MdmX conf inactive
CCCCOC(=O)C[N+](C)(C)CCOC1CC2CCC1(C)C2(C)C (stereo unspecified)	none
O=C(CCl)N=c1sccn1Cc1ccc(Cl)cc1Cl	Mdm2 MdmX PPI 100, CHOP UPR activ 42 | Mdm2 MdmX conf 100 | Full FLuc ctr 54
c1ccc(CN2CCC(Nc3nc(-c4cccs4)nc4ccccc34)CC2)cc1	Mdm2 MdmX PPI 93.4 | Mdm2 MdmX conf inactive | Full FLuc ctr 73.7
CCc1ccc(-c2nc(CS(=O)CC(=O)NCCCN3CCC(C)CC3)c(C)o2)cc1 (stereo unspecified)	none
CN(C)c1ccc(C(=O)N/N=C/c2cc(Br)cc(Br)c2O)cc1	Mdm2 MdmX PPI 80.4 | Mdm2 MdmX conf 86.2 | Full FLuc ctr 53.7

High-throughput results as filed in PubChem BioAssay.
